The results in this text go back to ChEMBL document CHEMBL3085714 (J Med Chem, 2013).

For data set [1], the target named is T1, Mitogen-activated protein kinase 14 (Homo sapiens, UniProt Q16539). The data set can be described thus: Competitive inhibition of p38alpha MAP kinase (unknown origin) in presence of 100 uM ATP.
Data set [2] has as its target T1, Mitogen-activated protein kinase 14. The data set can be described thus: Inhibition of p38alpha MAP kinase in human whole blood assessed as inhibition of LPS-induced TNFalpha release by ELISA.
For data set [3] the target is unchanged. The experiment in a line: Inhibition of p38alpha MAP kinase in human whole blood assessed as inhibition of LPS-induced TNFalpha release at 100 uM by ELISA. For orientation: In an ELISA, binding on a coated surface is turned into a signal by an enzyme label.
The nature of data set [4]: Metabolic stability in human/rat liver microsomes at 1 mg/ml after 180 mins by LC/MS analysis. Format: ADME, Microsome. As to conditions: read-out: Stability. An outline of the steps: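 Rat and human liver microsomes were incubated with microsomal protein standardized to 1 mg/mL. Aliquots were withdrawn immediately after reaction start and at 10, 20, 40, 60, 120 and 180 min, then analysed by LC-MS.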

For data set [5], the target named is T1, Mitogen-activated protein kinase 14. The data set can be described thus: Competitive inhibition of p38alpha MAP kinase (unknown origin) at 10 uM in presence of 100 uM ATP.

T1 sequence (Q16539 whole entry): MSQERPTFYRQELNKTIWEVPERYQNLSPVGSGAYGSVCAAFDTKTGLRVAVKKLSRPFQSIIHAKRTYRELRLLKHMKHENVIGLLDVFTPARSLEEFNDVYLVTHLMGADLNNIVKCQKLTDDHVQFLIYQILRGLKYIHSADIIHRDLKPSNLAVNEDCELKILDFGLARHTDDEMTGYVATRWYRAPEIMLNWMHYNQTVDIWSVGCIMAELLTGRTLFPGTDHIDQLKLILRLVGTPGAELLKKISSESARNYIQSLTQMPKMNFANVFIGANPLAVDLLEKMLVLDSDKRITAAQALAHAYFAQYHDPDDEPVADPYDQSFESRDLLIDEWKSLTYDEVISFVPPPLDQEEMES

With `O=C1c2cc(OCCN3CCOCC3)ccc2COc2cc(Nc3ccc(F)cc3F)ccc21`, the IC50 (as a rule, the concentration needed to halve the response being measured) in data set [1] worked out at 21 nM; in data set [2], 429 nM.
As to `O=C1c2ccc(Nc3ccc(F)cc3F)cc2OCc2c(OC[C@@H](O)CO)cccc21`, the IC50 in data set [1] was determined as 25 nM; in data set [2] it was 90400 nM.
For `O=C1c2cc(O)ccc2COc2cc(Nc3ccc(F)cc3F)ccc21` the same measures were 122 nM and 1850 nM.
As for `Nc1ccc2c(c1)C(=O)c1ccc(Nc3ccc(F)cc3N)cc1OC2`, the IC50 in data set [1] stood at 151 nM; in data set [2], 1170 nM.
For `Nc1cccc(Nc2ccc3c(c2)OCc2ccc(N)cc2C3=O)c1` the same measures were 651 nM and 2430 nM.
The matching figures for `Nc1cccc(Nc2ccc3c(c2)OCc2ccc(OCCN4CCOCC4)cc2C3=O)c1`: 146 nM and 684 nM.
`Cc1ccccc1Nc1ccc2c(c1)OCc1cc(OCCN3CCOCC3)ccc1C2=O`: the concentration for half-maximal inhibition (IC50) in data set [1] was determined as 85 nM. Besides, in data set [3], the inhibition – broadly, the share of the control response that was lost under treatment – was 30.3%.
For `COc1cccc2c1COc1cc(Nc3ccc(F)cc3F)ccc1C2=O` the same measures were 63 nM and 44.7%.
Consider `CC(=O)OCCOc1ccc2c(c1)C(=O)c1ccc(Nc3ccc(F)cc3F)cc1OC2`, for which the IC50 in data set [1] was 22 nM.
On the same count and under the same terms, under `O=C1c2ccc(Nc3ccc(F)cc3F)cc2OCc2cccc(OC[C@@H](O)CO)c21` stands above 10000 nM.
Consider `O=C1c2ccc(Nc3ccc(F)cc3F)cc2OCc2cccc(OC[C@H](O)CO)c21`, for which the 50% inhibitory concentration (IC50) in data set [1] was above 10000 nM.
As for `O=C1c2cc(NCCN3CCOCC3)ccc2COc2cc(Oc3ccc(F)cc3F)ccc21`, the IC50 in data set [1] worked out at 819 nM.
In the case of `O=C1c2ccc(Nc3ccc(F)cc3F)cc2CCc2ccc(OCCO)cc21`, the remaining at 3 h in data set [4] was 86%. Also, the IC50 in data set [1] stood at 19 nM; in data set [2] it was 583 nM.
Consider `O=C1c2ccc(Nc3ccc(F)cc3F)cc2CCc2ccc(OCCCO)cc21`, for which, in data set [4], the remaining at 3 h came to 90%. The IC50 in data set [1] amounted to 13 nM.
For the compound `CN(C)CCOc1ccc2c(c1)COc1cc(Nc3ccc(F)cc3F)ccc1C2=O`, the IC50 came out at 53 nM in data set [1] and 38100 nM in data set [2].
Take `CC1(C)OC[C@H](COc2cccc3c2COc2cc(Nc4ccc(F)cc4F)ccc2C3=O)O1`: the IC50 in data set [1] was 481 nM. Further, the inhibition in data set [3] was 42.4%.
On to `O=c1c2ccccc2ccc2cc(Nc3ccc(F)cc3F)ccc12`, for which, in data set [1], the IC50 was 4200 nM.
As for `Nc1ccc2c(c1)C(=O)c1ccc(Nc3cc(F)c(F)cc3F)cc1OC2`, the IC50 in data set [1] came to 74 nM; in data set [2] it was 7810 nM.
For `CC1(C)OC[C@@H](COc2ccc3c(c2)COc2cc(Nc4ccc(F)cc4F)ccc2C3=O)O1` the same measures were 665 nM and 91200 nM.
Turning to `O=C1c2cc(NCCN3CCOCC3)ccc2COc2cc(Nc3ccc(F)cc3F)ccc21`, the IC50 in data set [1] turned out to be 28 nM; in data set [2] it was 1100 nM.
As for `COc1ccc2c(c1)COc1cc(Nc3ccccc3N)ccc1C2=O`, the IC50 in data set [1] was determined as 132 nM; in data set [2], 71800 nM.
Consider `O=C(Nc1cc(Nc2ccc3c(c2)OCc2cc(OCCN4CCOCC4)ccc2C3=O)ccc1F)c1ccccc1`, for which the IC50 in data set [1] amounted to 17 nM. Further, the inhibition in data set [3] stood at 36%.
In the case of `COc1ccc2c(c1)C(=O)c1ccc(Nc3ccc(F)cc3F)cc1OC2`, the IC50 in data set [1] was 115 nM; in data set [2], 4710 nM.
`Nc1ccc2c(c1)C(=O)c1ccc(Oc3ccc(F)cc3F)cc1OC2`: the IC50 in data set [1] amounted to 763 nM.
As for `Nc1ccc2c(c1)C(=O)c1ccc(Nc3ccccc3F)cc1OC2`, the IC50 is 111 nM in data set [1] and 4540 nM in data set [2].
For `CCN(CC)CCOc1ccc2c(c1)C(=O)c1ccc(Nc3ccc(F)cc3F)cc1OC2` the same measures were 101 nM and 1060 nM.
For `O=C1c2cc(OCCCO)ccc2COc2cc(Nc3ccc(F)cc3F)ccc21` the same measures were 8 nM and 631 nM.
`O=C1c2ccc(Nc3ccc(F)cc3F)cc2OCc2c(OCCN3CCOCC3)cccc21`: in data set [1], the half-maximal inhibitory concentration (IC50) worked out at 34 nM. For the same compound, the inhibition in data set [3] worked out at 32.2%.
Take `O=C1c2ccc(OCC[C@@H](O)CO)cc2COc2cc(Nc3ccc(F)cc3F)ccc21`: the IC50 in data set [1] came out at 21 nM; in data set [2] it was 37900 nM.
Regarding `Nc1ccccc1Nc1ccc2c(c1)OCc1cc(OCCN3CCOCC3)ccc1C2=O`, the IC50 in data set [1] stood at 147 nM; in data set [2], 58700 nM.
Regarding `O=C1c2cc(OCCO)ccc2COc2cc(Nc3ccc(F)cc3F)ccc21`, the results for the IC50 in data set [1] and in data set [2] were 20 nM and 588 nM, respectively.
For `O=C1c2cc(OCCC3CCCCC3)ccc2COc2cc(Nc3ccc(F)cc3F)ccc21`, the half-inhibitory concentration (IC50) in data set [2] was 18600 nM. Besides, the inhibition in data set [5] turned out to be 41.3%.
Consider `O=C1c2ccccc2COc2cc(Nc3ccc(F)cc3F)ccc21`, for which the concentration for half-maximal inhibition (IC50) in data set [2] was 22000 nM.
As for `COc1cccc2c1COc1cc(Nc3ccccc3N)ccc1C2=O`, the IC50 in data set [1] was determined as 94 nM.
Consider `Nc1ccc2c(c1)C(=O)c1ccc(Nc3ccc(F)cc3)cc1OC2`, for which the concentration for half-maximal inhibition (IC50) was 103 nM in data set [1] and 5700 nM in data set [2].
For `O=C1c2ccc(OCCN3CCOCC3)cc2COc2cc(Nc3ccc(F)cc3F)ccc21`, the IC50 in data set [1] stood at 33 nM; in data set [2], 71800 nM.
As for `CC1(C)OC[C@@H](COc2ccc3c(c2)C(=O)c2ccc(Nc4ccc(F)cc4F)cc2OC3)O1`, the IC50 stood at 207 nM in data set [1] and 1440 nM in data set [2].
Consider `O=C1c2ccc(Nc3ccc(F)cc3F)cc2CCc2ccc(OC[C@@H](O)CO)cc21`, for which the remaining at 3 h in data set [4] was 100%.
Take `COc1cccc2c1COc1cc(Nc3ccc(F)cc3N)ccc1C2=O`: in data set [1], the half-inhibitory concentration (IC50) worked out at 87 nM.
Still for that read-out and setting: under `COc1cccc2c1C(=O)c1ccc(Nc3ccc(F)cc3F)cc1OC2` stands 280 nM.
Take `O=C1c2ccc(Nc3ccc(F)cc3F)cc2CCc2ccc(O)cc21`: the remaining at 3 h in data set [4] amounted to 70%. Further, the IC50 in data set [1] was 49 nM; in data set [2] it was 1250 nM.
For the compound `CC1(C)OC[C@@H](CCOc2ccc3c(c2)COc2cc(Nc4ccc(F)cc4F)ccc2C3=O)O1`, the IC50 in data set [1] was determined as 516 nM.
On to `Nc1cc(F)ccc1Nc1ccc2c(c1)OCc1c(OCCN3CCOCC3)cccc1C2=O`, for which, in data set [1], the IC50 amounted to 72 nM. Further, in data set [3], the inhibition was 38.8%.
Consider `O=C1c2cc(OCCC3CCOCC3)ccc2COc2cc(Nc3ccc(F)cc3F)ccc21`, for which the IC50 in data set [1] was 79 nM; in data set [2] it was 364 nM.
For the compound `O=C1c2ccc(OCCC3CCOCC3)cc2COc2cc(Nc3ccc(F)cc3F)ccc21`, in data set [1], the IC50 was found to be 557 nM.
With `Nc1ccc2c(c1)C(=O)c1ccc(Nc3ccc(F)cc3F)cc1OC2`, the 50% inhibitory concentration (IC50) amounted to 43 nM in data set [1] and 1940 nM in data set [2].
On to `O=C1c2cc(OC[C@@H](O)CO)ccc2COc2cc(Nc3ccc(F)cc3F)ccc21`, for which the results for the IC50 in data set [1] and in data set [2] were 61 nM and 591 nM, respectively.
On to `O=C(Nc1cccc(Nc2ccc3c(c2)OCc2c(OCCN4CCOCC4)cccc2C3=O)c1)c1ccoc1`, for which the figures for the IC50 in data set [1] and in data set [2] were 25 nM and 51400 nM, respectively.
As for `Cc1cc(F)ccc1Nc1ccc2c(c1)OCc1cc(OCCN3CCOCC3)ccc1C2=O`, the IC50 in data set [1] was determined as 160 nM.
As to `O=C1c2ccc(OC[C@@H](O)CO)cc2COc2cc(Nc3ccc(F)cc3F)ccc21`, the values for the IC50 in data set [1] and in data set [2] were 27 nM and 28200 nM, respectively.
Take `Nc1ccc2c(c1)C(=O)c1ccc(Nc3ccccc3N)cc1OC2`: the IC50 in data set [1] came out at 205 nM; in data set [2], 683 nM.
On to `O=C(Nc1ccc(F)c(Nc2ccc3c(c2)OCc2c(OCCN4CCOCC4)cccc2C3=O)c1)c1ccccc1`, for which the IC50 in data set [1] turned out to be 10 nM. Also, the inhibition in data set [3] was found to be 39%.
With `COc1ccc2c(c1)C(=O)c1ccc(Nc3ccc(F)cc3F)cc1CC2`, the remaining at 3 h in data set [4] was found to be 85%. Also, the results for the IC50 in data set [1] and in data set [2] were 44 nM and 1650 nM, respectively.
For `Nc1ccccc1Nc1ccc2c(c1)OCc1ccc(OCCN3CCOCC3)cc1C2=O`, the results for the IC50 in data set [1] and in data set [2] were 107 nM and 490 nM, respectively.
Take `O=C1c2ccc(Nc3ccc(F)cc3F)cc2OCc2c(OC[C@H](O)CO)cccc21`: in data set [1], the IC50 is 42 nM. Besides, the inhibition in data set [3] is 48.5%.
With `Cc1cc(F)c(NC(=O)c2ccsc2)cc1Nc1ccc2c(c1)OCc1ccc(OC[C@H]3COC(C)(C)O3)cc1C2=O`, the IC50 was determined as 1.8 nM in data set [1] and 287 nM in data set [2].
Turning to `Cc1cc(F)c(NC(=O)c2ccsc2)cc1Nc1ccc2c(c1)OCc1ccc(OCCN3CCOCC3)cc1C2=O`, the values for the IC50 in data set [1] and in data set [2] were 1.7 nM and 148 nM, respectively.
Consider `Nc1cc(F)ccc1Nc1ccc2c(c1)OCc1cc(OCCN3CCOCC3)ccc1C2=O`, for which the IC50 in data set [1] stood at 41 nM; in data set [2], 94800 nM.
As to `O=C1c2ccc(Nc3ccc(F)cc3F)cc2OCc2c(OCCC3CCOCC3)cccc21`, the IC50 in data set [1] is 571 nM.
Regarding `CC1(C)OC[C@H](COc2ccc3c(c2)C(=O)c2ccc(Nc4ccc(F)cc4F)cc2OC3)O1`, the IC50 came out at 48 nM in data set [1] and 1300 nM in data set [2].
As to `COc1ccc2c(c1)COc1cc(Nc3ccc(F)cc3F)ccc1C2=O`, in data set [1], the IC50 was 218 nM.
Regarding `O=C(Nc1ccc(F)c(Nc2ccc3c(c2)OCc2ccc(OCCN4CCOCC4)cc2C3=O)c1)c1ccccc1`, the IC50 in data set [1] was 3 nM; in data set [2], 1560 nM.
With `CC1(C)OC[C@@H](COc2cccc3c2COc2cc(Nc4ccc(F)cc4F)ccc2C3=O)O1`, the IC50 in data set [1] is 563 nM. The inhibition in data set [3] was found to be 48.6%.
